We go through twelve compounds from ChEMBL document CHEMBL3792370, “New pseudodimeric aurones as palm pocket inhibitors of Hepatitis C virus RNA-dependent RNA polymerase” (Eur J Med Chem, 2016).

The source made the active and inactive calls. No cut-off for these calls is given here. Bounds are passed on as bounds.

The EC50 is the concentration at which the effect is half-maximal. The term IC50 denotes the midpoint of a concentration-inhibition curve.

In one data set the test system is Hepatitis C virus. Kind of data set: Antiviral activity against HCV genotype 2a/2a J6/JFH1 model infected in Huh7.5 cells after 72 hrs by luciferase reporter gene assay. The data set is classed as functional, organism-based, Hepacivirus hominis. To be noted: subtype 2a J6/JFH1, Huh7.5, 72 h. In a few lines:
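Huh7.5 cells were seeded at 10 000 cells/well and infected 24 h later with J6/JFH1 HCVcc, then incubated overnight at 37°C. Cells were washed and given increasing compound concentrations in medium with 1% DMSO for 72 h at 37°C. After a PBS wash, cells were lysed in Renilla lysis buffer and luciferase activity was read for 10 s.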
Background: In a reporter assay the amount or activity of a reporter protein is the signal.

A short description of data set [1]: Inhibition of HCV J4 genotype 1b recombinant His-tagged NS5B truncated at 21 C-terminal expressed in Escherichia coli C41 (DE3) assessed as synthesis of […]. Also on record: species or system Hepatitis C virus isolate HC-J4.
The test system of data set [2] is Hepatitis C virus isolate HC-J4. In words: Inhibition of HCV J4 genotype 1b recombinant His-tagged NS5B truncated at 21 C-terminal H95Q mutant expressed in Escherichia coli C41 (DE3) assessed as synthesis of […].
The next data set concerns HEK293. In words: Cytotoxicity against HEK293 cells at 50 uM after 72 hrs by MTT assay. To be noted: human, hek293, 72 h.
A short description of data set [3]: Inhibition of HCV J4 genotype 1b recombinant His-tagged NS5B truncated at 21 C-terminal P495L mutant expressed in Escherichia coli C41 (DE3) assessed as synthesis of […]. Also on record: species or system Hepatitis C virus isolate HC-J4.

In the data set on Hepatitis C virus, `CC(C)CC(COc1ccc(/C=C2\Oc3ccccc3C2=O)cc1)COc1ccc(/C=C2\Oc3ccccc3C2=O)cc1` had an EC50 of over 400 µM.

For the compound `O=C1/C(=C/c2ccc(-c3cccc(/C=C4\Oc5cc(O)cc(O)c5C4=O)c3)cc2)Oc2cc(O)cc(O)c21`, the IC50 in data set [1] came out at 3.1 µM.

As for `O=C1/C(=C/c2ccc(-c3ccccc3/C=C3\Oc4cc(O)cc(O)c4C3=O)cc2)Oc2cc(O)cc(O)c21`, the IC50 in data set [1] stood at 6 µM.

`O=C1/C(=C/c2ccc(OCC(COc3ccc(/C=C4\Oc5cc(O)cc(O)c5C4=O)cc3)CC3CCCCC3)cc2)Oc2cc(O)cc(O)c21` (stereo unspecified): in data set [1], the IC50 worked out at 1.8 µM. This compound returned an EC50 in the data set with Hepatitis C virus of 90 µM.

Turning to `O=C1/C(=C/c2ccc(OCC(COc3ccc(/C=C4\Oc5cc(O)cc(O)c5C4=O)cc3)C3CCCCC3)cc2)Oc2cc(O)cc(O)c21` (stereo unspecified), in data set [1], the IC50 was 2 µM. This compound registered an EC50 with Hepatitis C virus of 42 µM.

With `COc1c(-c2ccc3cc(NS(C)(=O)=O)ccc3c2)cc(-n2ccc(=O)[nH]c2=O)cc1C(C)(C)C` [DASABUVIR], in data set [1], the IC50 amounted to 0.6 µM. The compound further yielded an EC50 with Hepatitis C virus of 9.1 µM.

`CC(C)CC(COc1ccc(/C=C2\Oc3cc(O)cc(O)c3C2=O)cc1)COc1ccc(/C=C2\Oc3cc(O)cc(O)c3C2=O)cc1`: in data set [1], the IC50 was 1.9 µM. The compound also gave an EC50 in the data set with Hepatitis C virus of 76 µM.

Take `O=C1/C(=C/c2ccc(OCCCOc3ccc(/C=C4\Oc5cc(O)cc(O)c5C4=O)cc3)cc2)Oc2cc(O)cc(O)c21`: the IC50 in data set [1] came to 1.5 µM. The concentration giving a half-maximal response (EC50) with Hepatitis C virus was determined as 214 µM.

With `O=C1/C(=C/c2ccc(/C=C3\Oc4cc(O)cc(O)c4C3=O)cc2)Oc2cc(O)cc(O)c21`, the outcome in data set [2] was inactive. Also, the IC50 in data set [1] is 1.3 µM; in data set [3] it was 1.5 µM. For the same compound, the Activity entry in the data set with HEK293 is listed as “Non-toxic”. Further, in the data set on Hepatitis C virus, the EC50 amounted to 202 µM.

In the case of `O=C1/C(=C/c2ccc(OCC(COc3ccc(/C=C4\Oc5cc(O)cc(O)c5C4=O)cc3)C3CCCC3)cc2)Oc2cc(O)cc(O)c21` (stereo unspecified), the IC50 in data set [1] came out at 1.9 µM.

Regarding `O=C1/C(=C/c2cccc(/C=C3\Oc4cc(O)cc(O)c4C3=O)c2)Oc2cc(O)cc(O)c21`, the half-maximal inhibitory concentration (IC50) in data set [1] is 3.6 µM.

Regarding `COc1cc(OC)c2c(c1)O/C(=C\c1cccc(/C=C3\Oc4cc(OC)cc(OC)c4C3=O)c1)C2=O`, the Activity entry in the data set with HEK293 is recorded as “Non-toxic”.
